Compound activity (PubChem BioAssay)
Sampled rows, rich in hits. Any-hit rate of the full collection: about 3.1%.
GPR7 antag: GPR7 receptor antagonists, primary screen, cell-based, fluorescence, single concentration | hit rate 1.1% among 290,000 | inhibition, % at 4.4 µM | GPR7-expressing cells, fluorescence antagonist assay | Neuropeptides B/W receptor type 1 (Homo sapiens), P48145; in the data active means inhibition above about 16%, passing the limit was not always enough;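 further: cells stimulated with the agonist NPW; 0% = agonist with vehicle and 100% = vehicle without agonist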
Target sequence (P48145 whole entry, looked up): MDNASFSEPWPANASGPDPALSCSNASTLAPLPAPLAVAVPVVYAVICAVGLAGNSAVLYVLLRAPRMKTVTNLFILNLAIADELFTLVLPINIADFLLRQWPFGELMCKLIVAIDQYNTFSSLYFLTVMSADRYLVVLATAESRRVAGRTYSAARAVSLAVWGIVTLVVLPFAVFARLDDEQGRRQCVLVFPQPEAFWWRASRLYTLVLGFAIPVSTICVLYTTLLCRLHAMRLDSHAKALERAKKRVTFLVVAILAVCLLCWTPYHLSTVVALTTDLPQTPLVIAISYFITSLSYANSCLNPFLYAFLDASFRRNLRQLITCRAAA
GalR3 antag: GalR3 antagonists in HEK293 cells, primary screen, cell-based, fluorescence readout. Galanin receptor type 3 (Homo sapiens), O60755. HEK293 GalR3-CNG cAMP membrane potential fluorescence; galR3 body fused to GalR1 C-terminus. inhibition, % at 3 µM. hit rate 0.44% among 360,000. AID 651719, 2012;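 active means inhibition above the screen-wide average plus 3 SD, cut at about 13% in these data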;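 further: forskolin and galanin both at EC90 stimulate the cells; cAMP rise reported by CNG channel membrane potential dye signal; 0% = forskolin plus galanin with DMSO and 100% = forskolin alone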
Target sequence (O60755 1-299 limits assumed): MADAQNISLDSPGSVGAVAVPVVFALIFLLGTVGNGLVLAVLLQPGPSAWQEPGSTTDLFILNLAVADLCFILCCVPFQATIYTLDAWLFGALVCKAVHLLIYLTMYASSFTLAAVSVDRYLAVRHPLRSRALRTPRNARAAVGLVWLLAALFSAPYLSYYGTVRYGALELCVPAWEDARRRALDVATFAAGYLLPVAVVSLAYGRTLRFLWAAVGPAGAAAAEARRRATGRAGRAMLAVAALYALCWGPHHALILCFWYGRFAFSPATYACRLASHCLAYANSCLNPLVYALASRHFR
CHO parental Ca: ATP-evoked calcium signal inhibitors, parental CHO, primary screen, counter-screen for OX1R antagonist project, cell-based, fluorescence, Fluo-8 calcium dye; parental CHO-K1, ATP-induced calcium, Fluo-8 fluorescence; inhibition, % at 5.6 µM; AID 463079, 2010; hit rate 0.63% among 330,000;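 active means inhibition above that plate's mean sample inhibition plus 3 SD, cut at about 26% in these data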;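 further: 0% = ATP-challenged DMSO wells and 100% = DMSO wells without ATP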
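Test system: untransfected parental CHO cell line. Compound: one dose, 5.6 µM nominal. Detection: intracellular calcium via Fluo-8 no-wash fluorescent dye. Measure: % inhibition. Benchmarks: ATP-challenged DMSO wells low, unchallenged DMSO wells high.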
OX1R antag-1: antagonists of human orexin 1 receptor (OX1R). Orexin/Hypocretin receptor type 1 (Homo sapiens), O43613. OX1R-expressing cells, FRET antagonist read-out. inhibition, % at 6.6 µM. hit rate 1.8% among 330,000. AID 485270, 2010; in the data active means inhibition mostly above about 38%, no sharp cut-off; inactive means mostly below about 40%;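 further: 0% = agonist challenge alone and 100% = reference antagonist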
OX1R antag-2: OX1R (HCRTR1) antagonists, primary screen, fluorescence, CHO/OX1R cells, Fluo-8 calcium, orexin A; Orexin/Hypocretin receptor type 1 (Homo sapiens), O43613; Fluo-8 calcium fluorescence; inhibition, % at 5 µM; hit rate 0.43% among 330,000; AID 434989, 2010;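 active means inhibition above its plate's threshold, mean inhibition of all tested compounds on the plate plus 3 SD, cut at about 37% in these data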;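 further: 0% = orexin A challenge wells and 100% = SB-334867-A antagonist wells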
Numbers without * were called inactive; . = not tested or not shown.

SMILES	GPR7 antag	GalR3 antag	CHO parental Ca	OX1R antag-1	OX1R antag-2
O=C(Nc1ccccc1)Nc1ccc(S(=O)(=O)N2CCCCC2)cc1	-12	-4	38*	43	34
CNc1ccc2ncc(-c3cccc(C(=O)N(C)C)c3)n2n1	.	-5	.	.	.
Cc1ccc(S(=O)(=O)NN2CCCCCC2)cc1	.	-3	.	.	.
COCC(C)NC(=O)c1nn(Cc2ccccc2)c(=O)c2ccccc12 (centres undefined)	-11	3	-16	74*	-18
O=C(c1ccccc1F)N1CCN(c2ccc([N+](=O)[O-])c(NCC3CCCO3)c2)CC1 (centres undefined)	-12	-5	-23	22	-24
Cc1ccc(C)c(S(=O)(=O)N2CCCCC2CCNC(=O)C(=O)NCc2ccco2)c1 (centres undefined)	.	-4	-36	41*	17
C#CCN1C(=O)[C@]2(OC[C@@H]3Cc4ccccc4[C@@H]3C=C2C)c2ccccc21	.	-7	.	.	.
Cc1cccn2c(=O)c3cc(C(=O)NC4CCCC4)sc3nc12	-2	-5	-10	55*	-5
O=C1c2ccccc2S(=O)(=O)c2cc(C(=O)N3CCN(c4ncccn4)CC3)ccc21	.	-1	4	27	-7
COc1ccc2cc3cc(C(=O)NCCN4CCc5ccccc5C4)oc3nc2c1	-3	.	-11	42*	-18
COc1ccc(OC)c(NC(=O)C2CCCN(S(=O)(=O)c3cccc4nsnc34)C2)c1 (centres undefined)	-3	-2	2	58	-11
CN(CC(=O)Nc1ccc(Cl)cc1)C(=O)c1cccc(S(=O)(=O)N2CCN(Cc3ccccc3)CC2)c1	.	-5	37*	36	32
Nc1nc(N)c2nc(CNc3ccc(C(=O)NC(CCC(=O)O)C(=O)O)cc3)cnc2n1 (centres undefined)	.	.	-5	61*	-6
COCCNC(=O)C(c1ccc(F)cc1)N(Cc1ccccc1)C(=O)CCC(=O)Nc1ccccn1 (centres undefined)	-16	-1	-25	70*	10
C=CCCC[C@H]1OC(=O)[C@H](C)NC(=O)[C@H](C(C)C)NC(=O)[C@@H]2CCCN2C(=O)[C@H](Cc2ccccc2)OC(=O)[C@@H](C(C)C)N(C)C(=O)[C@H](C(C)C)NC(=O)C1(C)C	.	-3	.	.	.
Cc1noc(C)c1CSCC(=O)OCC(=O)N1CC(=O)Nc2ccccc21	-14	-5	-3	19	-21
COC(=O)[C@]12C[C@H](CC(=O)N3CCSCC3)C(=O)N(Cc3ccc4c(c3)OCO4)C1=C[C@H](COCc1ccccc1)O[C@@H]2C	.	-2	.	.	.
Cc1ccc(NC(=O)c2ncn(CCCNCC3CCCO3)n2)cc1C (centres undefined)	.	-8	.	.	.
Cc1ccc(OCC(=O)NNC(=O)C2CCN(c3ncnc4sc(C)c(C)c34)CC2)cc1	.	1	-16	25	-35
O=C(Nc1ccc(Cl)cc1)Nc1nc(-c2ccccc2)cs1	-12	-2	5	2	13
COc1ccccc1OCC(=O)Nc1oc(-c2ccccc2)c(-c2ccccc2)c1C#N	-10	-4	-13	50*	-24
Cc1ccc(S(=O)(=O)/N=C/c2ccc(N(C)C)cc2)cc1	-6	-1	6	7	-1
FC(F)Sc1ccc(NC(=S)NC2CCCCC2)cc1	-2	-3	11	42*	24
COc1cccc2c(=O)cc(C)n(CC(=O)Nc3ccc(C)c(C)c3)c12	15	-7	47*	49*	-1
O=C(CCn1c(=O)oc2ccccc21)Nc1ccc(N2CCOCC2)cc1	-3	-10	4	6	-1
SMILES	GPR7 antag	GalR3 antag	CHO parental Ca	OX1R antag-1	OX1R antag-2
C[n+]1ccccc1/C=C/c1ccc([N+](=O)[O-])cc1	-12	-8	1	36*	-6
COC(=O)c1cc2c(c3c4cc(C)ccc4n(S(=O)(=O)c4cccc(C)c4)c13)C(=O)N(Cc1ccc(N(C)C)cc1)C2	.	2	.	.	.
CCOC(=O)C1=C(C)NC(C)=C(C(=O)OCC)C1C(=O)OCC(=O)NCc1ccccc1	.	2	-21	8	-30
COc1ccc(NC(=O)[C@@H]2CC=C[C@@H]3CCN(Cc4ccccc4)C(=O)[C@@H]32)cc1	.	-4	-16	41	-10
CC(C)OP(=O)(Nc1cccc2ccccc12)OC(C)C	-8	-6	-12	8	-14
Cc1ccc(-c2nc3ccc(Cl)cn3c2Cc2cccc(Cl)c2)cc1	.	-5	.	.	.
Cc1ccc2nc(SCc3nc4c(cnn4-c4ccccc4)c(=O)[nH]3)[nH]c2c1	6	0	39*	90*	80*
COc1ccc(CCn2c(=N)c(C(=O)NCCN3CCOCC3)cc3c(=O)n4ccccc4nc32)cc1OC	-2	3	-3	50*	-7
O=S(=O)(Nc1cccnc1)c1ccc2c(c1)OCCO2	20*	-4	4	13	-17
Cc1ccc(S(=O)(=O)Oc2ccccc2/C=C2/SC(=O)NC2=O)cc1	-19	-7	2	38*	-18
Fc1ccc(-[n+]2nc(Nc3ccccc3)sc2-c2c(Cl)cccc2Cl)cc1	3	-3	34	30	11
Nc1[nH]c(=O)ncc1-c1ccc([N+](=O)[O-])cc1	.	-6	.	.	.
CCC(=O)NC(c1ccco1)c1cc(Cl)c2ccccc2c1O (centres undefined)	.	-5	-16	50*	23
CCNC(=O)OC[C@H]1O[C@H](C#Cc2ccc(C(C)(C)C)cc2)C=C[C@H]1OC(C)=O	.	-5	.	.	.
Cc1ccc(C(C)C)cc1NC(=O)Nc1ccc([N+](=O)[O-])cc1	32	-10	55*	36	22
CC(=O)N1CCN(c2ccc([N+](=O)[O-])c(NCC3CCCO3)c2)CC1 (centres undefined)	4	-6	-14	79*	-9
Cc1cc(C(=O)CSc2nnc(-c3ccco3)o2)c(C)n1CC1COc2ccccc2O1 (centres undefined)	20*	-3	.	.	.
CCCc1cc(=O)n2[nH]c(Cc3ccccc3)nc2n1	18*	-4	-15	22	-23
C[C@H]1CN([C@@H](C)CO)C(=O)CCCn2nncc2CO[C@H]1CN(C)C(=O)C1CCCCC1	.	-3	.	.	.
Cc1ccc(NC(=O)c2ccc(CSc3nnc(C)s3)cc2)cc1	1	-4	40*	10	-1
Clc1ccccc1CSc1nnc(-c2ccccn2)n1Cc1ccco1	1	1	-24	57*	24
CSCCC(NS(=O)(=O)c1ccc(Cl)cc1)C(=O)OCc1cccc(Cl)c1 (centres undefined)	-4	-5	41*	12	-12
O=C1Nc2ccccc2Nc2ccc([N+](=O)[O-])cc21	2	-10	10	11	-20
CC(C)N(Cc1nc(-c2ccc(Cl)cc2)no1)C(=O)C(c1ccccc1)c1ccccc1	-7	-5	4	16	-34
CCOC(=O)c1c(CN2CCN(C)CC2)n(C)c2cc(Br)c(OC)cc12	19*	-9	-19	7	-23
CC1=C/C(=C\C=C(C#N)C#N)N(C)c2ccccc21	7	-3	33*	21	44*
CC(=O)Nc1cccc(NC(=O)CSc2n[nH]c(-c3ccccc3)n2)c1	.	-4	-6	47*	11
CN(C)Cc1c(O)ccc2cc(-c3nc4ccccc4n3C)c(=O)oc12	-14	-5	7	43*	-12
